Converted amounts (≈) assume the structure as drawn.
Assays:
[1] = target: T1, Long-chain-fatty-acid--AMP ligase FadD28 (Mycobacterium tuberculosis, UniProt P9WQ59); assay: Inhibition of Mycobacterium tuberculosis H37Rv FAAL28 Spectra expressed in Escherichia coli BL21(DE3) cells assessed as cleavage of MEsG by spectroscopic analysis; settings: read-out: Ki(app)
T1 sequence (P9WQ59 whole entry): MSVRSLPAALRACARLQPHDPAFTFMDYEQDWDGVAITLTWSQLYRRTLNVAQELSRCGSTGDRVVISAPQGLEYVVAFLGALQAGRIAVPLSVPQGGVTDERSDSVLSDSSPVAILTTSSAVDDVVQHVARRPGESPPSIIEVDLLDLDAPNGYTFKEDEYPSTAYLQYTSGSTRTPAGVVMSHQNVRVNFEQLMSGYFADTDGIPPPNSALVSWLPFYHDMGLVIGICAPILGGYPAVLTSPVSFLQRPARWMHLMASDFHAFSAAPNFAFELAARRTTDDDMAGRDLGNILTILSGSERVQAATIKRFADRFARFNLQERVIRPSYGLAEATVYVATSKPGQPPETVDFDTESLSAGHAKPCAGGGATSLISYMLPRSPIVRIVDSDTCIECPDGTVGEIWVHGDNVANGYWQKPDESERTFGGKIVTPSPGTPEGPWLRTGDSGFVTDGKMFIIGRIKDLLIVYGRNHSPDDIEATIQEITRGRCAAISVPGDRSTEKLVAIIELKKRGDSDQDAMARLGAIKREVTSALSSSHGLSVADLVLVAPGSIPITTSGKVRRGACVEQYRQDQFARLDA
Summary of the method: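 Coupled continuous assay with pyrophosphatase (0.04 U) and nucleoside phosphorylase (0.1 U), using 0.45 μM FAAL28 and 33 μM tetradecanoic acid. Buffer was 50 mM Tris·HCl pH 8.0 with 2.5 mM ATP, 5 mM MgCl₂, 0.5 mM DTT, 150 mM hydroxylamine and 0.2 mM MesG. Apparent Ki came from a Morrison equation fit.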

[2] = target: T2, Medium/long-chain-fatty-acid--CoA/3-oxocholest-4-en-26-oate--CoA ligase (Mycobacterium tuberculosis, UniProt P9WQ51); assay: Inhibition of Mycobacterium tuberculosis H37Rv FACL19 Spectra expressed in Escherichia coli BL21(DE3) cells assessed as cleavage of MEsG by spectroscopic analysis; settings: read-out: Ki(app)
T2 sequence (P9WQ51 whole entry): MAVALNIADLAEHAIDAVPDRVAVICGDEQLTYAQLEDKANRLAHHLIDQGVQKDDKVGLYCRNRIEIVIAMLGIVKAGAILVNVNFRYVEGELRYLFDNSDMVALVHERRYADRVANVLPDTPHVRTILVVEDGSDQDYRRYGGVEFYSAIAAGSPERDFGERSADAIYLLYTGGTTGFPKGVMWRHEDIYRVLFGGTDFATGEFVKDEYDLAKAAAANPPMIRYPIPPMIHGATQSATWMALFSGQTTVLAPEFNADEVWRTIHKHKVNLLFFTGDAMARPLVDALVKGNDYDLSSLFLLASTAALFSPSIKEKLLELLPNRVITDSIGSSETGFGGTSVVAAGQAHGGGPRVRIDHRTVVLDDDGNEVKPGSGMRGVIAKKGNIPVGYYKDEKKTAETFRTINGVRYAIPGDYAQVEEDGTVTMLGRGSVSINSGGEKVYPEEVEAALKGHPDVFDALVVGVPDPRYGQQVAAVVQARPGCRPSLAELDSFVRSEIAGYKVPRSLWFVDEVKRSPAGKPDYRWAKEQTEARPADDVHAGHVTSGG
Summary of the method: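 FACL19 (0.167 μM) with 250 μM dodecanoic acid in a coupled MesG assay with pyrophosphatase and nucleoside phosphorylase. Buffer was 50 mM Tris·HCl pH 8.0 with 2.5 mM ATP, 5 mM MgCl₂, 0.5 mM DTT and 150 mM hydroxylamine. Apparent Ki came from a Morrison tight-binding fit.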

[3] = tested on: Mycobacterium tuberculosis; assay: Antimycobacterial activity against Mycobacterium tuberculosis H37Rv ATCC 27294 assessed as inhibition of bacterial growth under 7H9 medium condition after 7 to 14 days in presence of palmitate by broth microdilution method; format: functional; settings: time 7-14 day
Summary of the method: (§1)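 Mtb H37Rv ATCC 27294 by broth microdilution in GAST or 7H9 base with 5 g/L BSA fraction V, 0.8 g/L NaCl and 0.05% tyloxapol. Carbon source was 20 mM glycerol/10 mM glucose or 0.05 mM sodium palmitate. Compounds came from DMSO stocks with DMSO-only controls. Inoculum was 10⁴-10⁵ cells; growth was read at 7 and 14 days. MIC is the concentration giving >99% growth inhibition; runs were in triplicate.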

[4] = tested on: Vero; assay: Cytotoxicity against African green monkey Vero cells assessed as reduction in cell viability after 72 hrs by MTT assay; format: cell-based; settings: Chlorocebus sabaeus
Summary of the method: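 Vero cells were seeded at (2.5–5.0) × 10⁴ per well in MEM with 5% FBS and penicillin/streptomycin. Compounds were added from 20 mM DMSO stocks to a final 100 μM. Controls were 0.5% and 50% DMSO, all in triplicate. After 72 h at 37 °C in 5% CO₂, cells got 1 mg/mL MTT for 3 h. Formazan was dissolved in isopropanol and read at 570/650 nm, with viability expressed relative to DMSO control.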

[5] = tested on: Mycobacterium tuberculosis; assay: Antimycobacterial activity against Mycobacterium tuberculosis H37Rv ATCC 27294 assessed as inhibition of bacterial growth under 7H9 medium condition after 7 to 14 days by broth microdilution method; format: functional; settings: time 7-14 day; summary of the method: as §1
[6] = tested on: Mycobacterium tuberculosis; assay: Antimycobacterial activity against Mycobacterium tuberculosis H37Rv ATCC 27294 assessed as inhibition of bacterial growth under GAST medium condition after 7 to 14 days by broth microdilution method; format: functional; settings: time 7-14 day; summary of the method: as §1
[7] = tested on: Mycobacterium tuberculosis; assay: Antimycobacterial activity against Mycobacterium tuberculosis H37Rv after 16 hrs; format: functional
[8] = target: T2, Medium/long-chain-fatty-acid--CoA/3-oxocholest-4-en-26-oate--CoA ligase; assay: Inhibition of Mycobacterium tuberculosis H37Rv His-tagged FACL19 expressed in Escherichia coli; settings: read-out: Ki(app)
[9] = target: T1, Long-chain-fatty-acid--AMP ligase FadD28; assay: Inhibition of Mycobacterium tuberculosis H37Rv His-tagged FAAL28 expressed in Escherichia coli; settings: read-out: Ki(app)
[10] = Inhibition of Mycobacterium tuberculosis PKS13
[11] = tested on: Mycolicibacterium smegmatis; assay: Antimycobacterial activity against Mycobacterium smegmatis; format: functional

SMILES	Ki [1]	Ki [2]	MIC [3]	IC50 [4]	MIC [5]	MIC [6]	MIC [7]	Ki [8]	Ki [9]	IC50 [10]	MIC [11]
CCCCCCCCCC(=O)NS(=O)(=O)OC[C@H]1O[C@@H](n2cnc3c(N)ncnc32)[C@H](O)[C@@H]1O	88 µM	> 100 µM	> 100 µM	10.1 µM	100 µM (≈ 50.1 µg/mL)	1.56 µM (≈ 0.781 µg/mL)					
CCCCCCCCCCCC(=O)NS(=O)(=O)OC[C@H]1O[C@@H](n2cnc3c(N)ncnc32)[C@H](O)[C@@H]1O	6.4 µM	67.4 µM	50 µM	28.7 µM	50 µM (≈ 26.4 µg/mL)	0.19 µM (≈ 0.1 µg/mL)	100 µM (≈ 52.9 µg/mL)	4.9 µM	1500 nM		
Cc1cc2oc(=O)cc(-c3cccc(N)c3)c2c(C)c1-c1ccc(CN2CCOCC2)cc1										500 nM	
CCCCCCCCCCCCCCCCCC(=O)NS(=O)(=O)OC[C@H]1O[C@@H](n2cnc3c(N)ncnc32)[C@H](O)[C@@H]1O	0.5 µM	2.4 µM	> 100 µM	0.1 µM	100 µM (≈ 61.3 µg/mL)	100 µM (≈ 61.3 µg/mL)					
NCCCCCCCCCCCC(=O)NS(=O)(=O)OC[C@H]1O[C@@H](n2cnc3c(N)ncnc32)[C@H](O)[C@@H]1O	> 100 µM	93.3 µM	12.5 µM	27.1 µM	50 µM (≈ 27.2 µg/mL)	3.13 µM (≈ 1.7 µg/mL)					
Nc1ncnc2c1ncn2[C@@H]1O[C@H](COS(=O)(=O)NC(=O)CCCCCCCCCCOc2ccccc2)[C@@H](O)[C@H]1O	0.71 µM	> 100 µM	50 µM	2 µM	50 µM (≈ 30.3 µg/mL)	3.13 µM (≈ 1.9 µg/mL)					
CCCCOCCOCCOCC(=O)NS(=O)(=O)OC[C@H]1O[C@@H](n2cnc3c(N)ncnc32)[C@H](O)[C@@H]1O	> 100 µM	> 100 µM	> 100 µM	16 µM	> 100 µM	6.25 µM (≈ 3.43 µg/mL)					
CCCCCCCCCCCCOP(=O)(O)OC[C@H]1O[C@@H](n2cnc3c(N)ncnc32)[C@H](O)[C@@H]1O											20 µM (≈ 10.3 µg/mL)
[N-]=[N+]=NCCCCCCCCCCCC(=O)NS(=O)(=O)OC[C@H]1O[C@@H](n2cnc3c(N)ncnc32)[C@H](O)[C@@H]1O	28.5 µM	> 100 µM	25 µM	5.6 µM	12.5 µM (≈ 7.12 µg/mL)	0.19 µM (≈ 0.108 µg/mL)					
C#CCCCCCCCCC(=O)NS(=O)(=O)OC[C@H]1O[C@@H](n2cnc3c(N)ncnc32)[C@H](O)[C@@H]1O	> 100 µM	> 100 µM	50 µM	9.7 µM	50 µM (≈ 25.5 µg/mL)	1.56 µM (≈ 0.796 µg/mL)					
CCCCCCCCCCCCCC(=O)NS(=O)(=O)OC[C@H]1O[C@@H](n2cnc3c(N)ncnc32)[C@H](O)[C@@H]1O	1.4 µM	10 µM	100 µM	0.9 µM	50 µM (≈ 27.8 µg/mL)	0.39 µM (≈ 0.217 µg/mL)					
CCCCCCCCC[C@@H]1C[C@@H]1C(=O)NS(=O)(=O)OC[C@H]1O[C@@H](n2cnc3c(N)ncnc32)[C@H](O)[C@@H]1O	69.8 µM	> 100 µM	> 100 µM	6.1 µM	> 100 µM	50 µM (≈ 27 µg/mL)					
CCCCCC(=O)NS(=O)(=O)OC[C@H]1O[C@@H](n2cnc3c(N)ncnc32)[C@H](O)[C@@H]1O	> 100 µM	> 100 µM	> 100 µM	48.6 µM	> 100 µM	100 µM (≈ 44.4 µg/mL)					
